Several values for one entry are separate records, joined by “and”; a condition that tells them apart may be missing. Equal entries are not always repeated.
Experiments:
Fibroblast = experiment: Multiplex assay against human fibroblast; type: toxicity, cell-based
Method in brief: (§1)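 With compound added, live cells were imaged on a CQ1 microscope at 37°C and 5% CO2; staining with Hoechst33342, BioTracker Green Microtubule Cytoskeleton Dye, MitoTracker Red and Annexin V Alexa Fluor 680 had been done at seeding. The CellPathfinder machine-learning gating scheme split cells into Hoechst high-intensity objects or normal cells, normal cells into healthy, pyknosed or fragmented nuclei, and pyknosed cells into mitotic or apoptotic. The tubulin, mitochondrial-mass and membrane-permeability phenotypes are per cents of healthy-nucleus cells.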

U2OS = experiment: Multiplex assay against U2OS; type: toxicity, cell-based; conditions: human; method in brief: as §1
[1] = 24 h, 10 µM, compound concentration 10 uM
[2] = 48 h, 1 µM, compound concentration 1 uM
[3] = 48 h, 10 µM, compound concentration 10 uM
[4] = 12 h, 1 µM, compound concentration 1 uM
[5] = 12 h, 10 µM, compound concentration 10 uM
[6] = 24 h, 1 µM, compound concentration 1 uM

For `Cl.NCCc1ccc(O)c(O)c1` [DOPAMINE HYDROCHLORIDE], the “Population Apoptotic (%)” value (Fibroblast; [1]) was 55% and 47%, the “Population Fragmented Nuclei (%)” value (Fibroblast; [1]) was 16% and 37% and the “Population Healthy Nuclei (%)” value (Fibroblast; [1]) was 69% and 46%. For the same molecule, the “Population Hoechst High Intensity Objects (%)” value (Fibroblast; [1]) was 2% and 3%, the “Population Membrane Permeable-Phenotype (%)” value (Fibroblast; [1]) was 1% and 3% and the “Population Mitochondria Different-Phenotype (%)” value (Fibroblast; [1]) was 5% and 7%. For the same molecule, the “Population Mitotic Cells (%)” value (Fibroblast; [1]) was 44% and 52%, the “Population Normal (%)” value (Fibroblast; [1]) was 97% and 96% and the “Population Pyknosed Nuclei (%)” value (Fibroblast; [1]) was 13% and 15%. The “Population Tubulin-Different-Phenotype (%)” value (Fibroblast; [1]) was 22% and 56%, the “Total Cell Count” value (Fibroblast; [1]) was 136 and 126 and the “Population Apoptotic (%)” value (Fibroblast; [2]) was 36% and 38%. The “Population Fragmented Nuclei (%)” value (Fibroblast; [2]) was 22% and 33%, the “Population Healthy Nuclei (%)” value (Fibroblast; [2]) was 66% and 52% and the “Population Hoechst High Intensity Objects (%)” value (Fibroblast; [2]) was 6%. The “Population Membrane Permeable-Phenotype (%)” value (Fibroblast; [2]) was 1% and 5%, the “Population Mitochondria Different-Phenotype (%)” value (Fibroblast; [2]) was 2% and 3% and the “Population Mitotic Cells (%)” value (Fibroblast; [2]) was 63% and 61%. For the same molecule, the “Population Normal (%)” value (Fibroblast; [2]) was 93%, the “Population Pyknosed Nuclei (%)” value (Fibroblast; [2]) was 10% and 14% and the “Population Tubulin-Different-Phenotype (%)” value (Fibroblast; [2]) was 28% and 43%. The “Total Cell Count” value (Fibroblast; [2]) was 110 and 159, the “Population Apoptotic (%)” value (Fibroblast; [3]) was 87% and 90% and the “Population Fragmented Nuclei (%)” value (Fibroblast; [3]) was 21% and 31%. The “Population Healthy Nuclei (%)” value (Fibroblast; [3]) was 66% and 60%, the “Population Hoechst High Intensity Objects (%)” value (Fibroblast; [3]) was 4% and 0% and the “Population Membrane Permeable-Phenotype (%)” value (Fibroblast; [3]) was 0% and 7%. The “Population Mitochondria Different-Phenotype (%)” value (Fibroblast; [3]) was 4%, the “Population Mitotic Cells (%)” value (Fibroblast; [3]) was 12% and 10% and the “Population Normal (%)” value (Fibroblast; [3]) was 95% and 99%. The “Population Pyknosed Nuclei (%)” value (Fibroblast; [3]) was 11% and 8%, the “Population Tubulin-Different-Phenotype (%)” value (Fibroblast; [3]) was 25% and 56% and the “Total Cell Count” value (Fibroblast; [3]) was 141 and 116. For the same molecule, the “Population Apoptotic (%)” value (U2OS; [4]) was 100% and 83%, the “Population Fragmented Nuclei (%)” value (U2OS; [4]) was 23% and 15% and the “Population Healthy Nuclei (%)” value (U2OS; [4]) was 67% and 72%. The “Population Hoechst High Intensity Objects (%)” value (U2OS; [4]) was 3% and 1%, the “Population Membrane Permeable-Phenotype (%)” value (U2OS; [4]) was 5% and 8% and the “Population Mitochondria Different-Phenotype (%)” value (U2OS; [4]) was 1% and 2%. The “Population Mitotic Cells (%)” value (U2OS; [4]) was 0% and 16%, the “Population Normal (%)” value (U2OS; [4]) was 96% and 98% and the “Population Pyknosed Nuclei (%)” value (U2OS; [4]) was 9% and 11%. For the same molecule, the “Population Tubulin-Different-Phenotype (%)” value (U2OS; [4]) was 2% and 5%, the “Total Cell Count” value (U2OS; [4]) was 237 and 104 and the “Population Apoptotic (%)” value (U2OS; [5]) was 80% and 75%. The “Population Fragmented Nuclei (%)” value (U2OS; [5]) was 21% and 18%, the “Population Healthy Nuclei (%)” value (U2OS; [5]) was 65% and 76% and the “Population Hoechst High Intensity Objects (%)” value (U2OS; [5]) was 3% and 0%. The “Population Membrane Permeable-Phenotype (%)” value (U2OS; [5]) was 2% and 4%, the “Population Mitochondria Different-Phenotype (%)” value (U2OS; [5]) was 1% and the “Population Mitotic Cells (%)” value (U2OS; [5]) was 20% and 25%. For the same molecule, the “Population Normal (%)” value (U2OS; [5]) was 96% and 100%, the “Population Pyknosed Nuclei (%)” value (U2OS; [5]) was 12% and 4% and the “Population Tubulin-Different-Phenotype (%)” value (U2OS; [5]) was 1%. For the same molecule, the “Total Cell Count” value (U2OS; [5]) was 204 and 95, the “Population Apoptotic (%)” value (U2OS; [6]) was 90% and 80% and the “Population Fragmented Nuclei (%)” value (U2OS; [6]) was 18% and 14%. The “Population Healthy Nuclei (%)” value (U2OS; [6]) was 69% and 77%, the “Population Hoechst High Intensity Objects (%)” value (U2OS; [6]) was 4% and 1% and the “Population Membrane Permeable-Phenotype (%)” value (U2OS; [6]) was 7% and 4%. For the same molecule, the “Population Mitochondria Different-Phenotype (%)” value (U2OS; [6]) was 2% and 1%, the “Population Mitotic Cells (%)” value (U2OS; [6]) was 10% and 20% and the “Population Normal (%)” value (U2OS; [6]) was 95% and 98%. The “Population Pyknosed Nuclei (%)” value (U2OS; [6]) was 11% and 7%, the “Population Tubulin-Different-Phenotype (%)” value (U2OS; [6]) was 5% and 2% and the “Total Cell Count” value (U2OS; [6]) was 263 and 132. The “Population Apoptotic (%)” value (U2OS; [1]) was 92% and 87%, the “Population Fragmented Nuclei (%)” value (U2OS; [1]) was 18% and 15% and the “Population Healthy Nuclei (%)” value (U2OS; [1]) was 70% and 77%. The “Population Hoechst High Intensity Objects (%)” value (U2OS; [1]) was 2% and 0%, the “Population Membrane Permeable-Phenotype (%)” value (U2OS; [1]) was 4% and 1% and the “Population Mitochondria Different-Phenotype (%)” value (U2OS; [1]) was 0%. The “Population Mitotic Cells (%)” value (U2OS; [1]) was 8% and 12%, the “Population Normal (%)” value (U2OS; [1]) was 97% and 99% and the “Population Pyknosed Nuclei (%)” value (U2OS; [1]) was 10% and 7%. The “Population Tubulin-Different-Phenotype (%)” value (U2OS; [1]) was 1%, the “Total Cell Count” value (U2OS; [1]) was 245 and 111 and the “Population Apoptotic (%)” value (U2OS; [2]) was 90% and 89%. The “Population Fragmented Nuclei (%)” value (U2OS; [2]) was 17% and 14%, the “Population Healthy Nuclei (%)” value (U2OS; [2]) was 70% and 73% and the “Population Hoechst High Intensity Objects (%)” value (U2OS; [2]) was 2%. For the same molecule, the “Population Membrane Permeable-Phenotype (%)” value (U2OS; [2]) was 5% and 7%, the “Population Mitochondria Different-Phenotype (%)” value (U2OS; [2]) was 3% and 4% and the “Population Mitotic Cells (%)” value (U2OS; [2]) was 9% and 10%. The “Population Normal (%)” value (U2OS; [2]) was 97%, the “Population Pyknosed Nuclei (%)” value (U2OS; [2]) was 11% and the “Population Tubulin-Different-Phenotype (%)” value (U2OS; [2]) was 4% and 3%. The “Total Cell Count” value (U2OS; [2]) was 363 and 172, the “Population Apoptotic (%)” value (U2OS; [3]) was 85% and 100% and the “Population Fragmented Nuclei (%)” value (U2OS; [3]) was 18% and 14%. The “Population Healthy Nuclei (%)” value (U2OS; [3]) was 66% and 76%, the “Population Hoechst High Intensity Objects (%)” value (U2OS; [3]) was 2% and 1% and the “Population Membrane Permeable-Phenotype (%)” value (U2OS; [3]) was 7% and 2%. For the same molecule, the “Population Mitochondria Different-Phenotype (%)” value (U2OS; [3]) was 3% and 2%, the “Population Mitotic Cells (%)” value (U2OS; [3]) was 14% and 0% and the “Population Normal (%)” value (U2OS; [3]) was 97% and 98%. The “Population Pyknosed Nuclei (%)” value (U2OS; [3]) was 14% and 8%, the “Population Tubulin-Different-Phenotype (%)” value (U2OS; [3]) was 5% and 2% and the “Total Cell Count” value (U2OS; [3]) was 338 and 179.
